Laboratory results from ChEMBL document CHEMBL1136835, “CB2 selective sulfamoyl benzamides: optimization of the amide functionality” (Bioorg Med Chem Lett, 2009).

How the values were obtained:
Cannabinoid receptor 1 [1] = biological target: T1, Cannabinoid receptor 1 (Homo sapiens, UniProt P21554); test: Displacement of [3H]CP-55940 from human cloned CB1 receptor by scintillation spectrometry
Outline: (§1)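 Cloned human CB1 or CB2 receptor membranes incubated with 0.2–0.6 nM [3H]CP55940 in 50 mM Tris–HCl pH 7.0 with 5.0 mM MgCl2, 1.0 mM EGTA and 1.0 mg/ml fatty-acid-free BSA. CB2 ran 60 min at room temperature and CB1 120 min at 30 °C. Samples filtered through PEI/BSA-soaked GF/C filters and rinsed six times with cold buffer. Counted by scintillation, with nonspecific binding defined by WIN55212-2. Ki is the geometric mean of at least three determinations.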

Cannabinoid receptor 2 [2] = biological target: T2, Cannabinoid receptor 2 (Homo sapiens, UniProt P34972); test: Displacement of [3H]CP-55940 from human cloned CB2 receptor by scintillation spectrometry; outline: as §1
Homo sapiens = species: Homo sapiens; test: Ratio of Ki for human cloned CB1 receptor to Ki for human cloned CB2 receptor; outline: as §1
Cannabinoid receptor 2 [3] = biological target: T2, Cannabinoid receptor 2; test: Agonist activity at human cloned CB2 receptor assessed as stimulation of [35S]GTPgammaS binding
Cannabinoid receptor 1 [4] = biological target: T1, Cannabinoid receptor 1; test: Displacement of [3H]CP-55940 from human cloned CB1 receptor at 10 uM by scintillation spectrometry
Rattus norvegicus [5] = test: Antiallodynic activity in rat hind paw incisional model assessed as mechanical paw-withdrawal threshold at 300 mg/kg, po after 120 mins in presence of aminobenzotriazole relative to aminobenzotriazole-treated control; format: functional
Outline: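 Rat hindpaw incision model. Rats pretreated with the P450 suicide inhibitor aminobenzotriazole, then dosed 300 mg/kg po 120 min before testing. Left hindpaw mechanical withdrawal threshold read, N = 8 per group. One-way ANOVA with protected t-test against ABT-vehicle incised animals.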

[6] = Metabolic stability in rat liver microsomes after 30 mins; format: ADME, Microsome; settings: read-out: Stability
[7] = Metabolic stability in human liver microsomes after 30 mins; format: ADME, Microsome; settings: read-out: Stability
Rattus norvegicus [8] = test: Antiallodynic activity in rat hind paw incisional model assessed as mechanical paw-withdrawal threshold at 30 mg/kg, ip after 30 mins relative to control; format: functional; settings: route intraperitoneal
Outline: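 Rat hindpaw incision model. Mechanical paw-withdrawal threshold measured on the left hindpaw, 30 min after ip dosing at 30 mg/kg. N = 8 per group. Compared with the vehicle-treated group.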

T1 sequence (P21554 whole entry): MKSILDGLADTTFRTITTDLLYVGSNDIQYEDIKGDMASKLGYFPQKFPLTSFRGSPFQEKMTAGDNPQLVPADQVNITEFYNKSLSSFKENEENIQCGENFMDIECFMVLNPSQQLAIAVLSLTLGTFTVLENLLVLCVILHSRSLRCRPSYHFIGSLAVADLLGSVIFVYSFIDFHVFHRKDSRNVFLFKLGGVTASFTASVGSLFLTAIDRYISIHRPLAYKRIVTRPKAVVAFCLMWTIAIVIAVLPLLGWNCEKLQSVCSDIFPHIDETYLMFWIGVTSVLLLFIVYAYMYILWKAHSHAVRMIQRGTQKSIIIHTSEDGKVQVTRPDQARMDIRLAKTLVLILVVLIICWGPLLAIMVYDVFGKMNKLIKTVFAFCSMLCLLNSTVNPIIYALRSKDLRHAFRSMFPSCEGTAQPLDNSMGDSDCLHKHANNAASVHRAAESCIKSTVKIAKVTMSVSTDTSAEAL
T2 sequence (P34972 whole entry): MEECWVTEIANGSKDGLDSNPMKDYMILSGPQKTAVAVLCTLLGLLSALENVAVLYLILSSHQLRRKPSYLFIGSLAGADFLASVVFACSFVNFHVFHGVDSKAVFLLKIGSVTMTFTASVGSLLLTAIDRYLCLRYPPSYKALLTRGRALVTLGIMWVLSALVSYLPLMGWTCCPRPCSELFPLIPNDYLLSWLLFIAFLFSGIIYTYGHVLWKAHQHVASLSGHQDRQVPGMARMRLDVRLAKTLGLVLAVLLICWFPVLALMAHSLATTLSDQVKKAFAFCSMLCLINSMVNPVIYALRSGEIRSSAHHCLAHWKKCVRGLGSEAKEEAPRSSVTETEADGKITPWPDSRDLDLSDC

Compound | Ki (Cannabinoid receptor 1 [1]) | Ki (Cannabinoid receptor 2 [2]) | Ratio Ki (Homo sapiens) | EC50 (Cannabinoid receptor 2 [3]) | Activity (Cannabinoid receptor 1 [4]) | Activity (Rattus norvegicus [5]) | remaining at 0.5 h [6] | remaining at 0.5 h [7] | Activity (Rattus norvegicus [8])
O=C(NCc1ccccc1)c1ccc(Br)c(S(=O)(=O)N2CCOCC2)c1 | > 1000 nM | 800 nM |  |  |  |  |  |  | 
Cc1ccc(-c2nnn(CC(C)(C)C)n2)cc1S(=O)(=O)N1CCOCC1 | 130 nM | 17 nM | 7.6 | 49 nM |  |  |  |  | 
Cc1ccc(NC(=O)C2(C)CCCCC2)cc1S(=O)(=O)N1CCOCC1 | 1200 nM | 35 nM | 34 | 33 nM |  |  |  |  | 
Cc1ccc(C(=O)N[C@H]2C(C)(C)[C@@H]3CC[C@@]2(C)C3)cc1S(=O)(=O)N1CCOCC1 | 540 nM | 48 nM | 11 | 25 nM |  |  |  |  | 
Cc1ccc(-c2nc(C(C)(C)C)c[nH]2)cc1S(=O)(=O)N1CCOCC1 | 1100 nM | 23 nM | 48 | 58 nM |  |  |  |  | 
Cc1ccc(-c2nc(C(C)(C)C)cs2)cc1S(=O)(=O)N1CCOCC1 | 260 nM | 5.7 nM | 47 | 21 nM |  |  |  |  | 
Cc1ccc(NC(=O)[C@@H]2C(C)(C)[C@@H]3CC[C@@]2(C)C3)cc1S(=O)(=O)N1CCOCC1 | 640 nM | 1.7 nM | 380 | 9.6 nM |  |  |  |  | 
Cc1ccc(NC(=O)C(C(C)(C)C)C(C)(C)C)cc1S(=O)(=O)N1CCOCC1 | 1200 nM | 11 nM | 110 | 31 nM |  |  |  |  | 
Cc1ccc(-c2nc(CC(C)(C)C)cs2)cc1S(=O)(=O)N1CCOCC1 | 200 nM | 5.2 nM | 38 | 23 nM |  |  |  |  | 
Cc1ccc(NC(=O)[C@H]2C[C@@]3(C)CC[C@]2(C)O3)cc1S(=O)(=O)N1CCOCC1 |  | 2000 nM |  |  | 44% |  |  |  | 
Cc1ccc(NC(=O)C2CCCCC2C)cc1S(=O)(=O)N1CCOCC1 (stereo unspecified) | 1800 nM | 14 nM | 130 | 42 nM |  |  |  |  | 
Cc1ccc(-c2nnn(CC3CCCCC3)n2)cc1S(=O)(=O)N1CCOCC1 | 560 nM | 82 nM | 6.9 | 78 nM |  |  |  |  | 
Cc1ccc(C(=O)N[C@@H]2C(C)(C)[C@@H]3CC[C@@]2(C)C3)cc1S(=O)(=O)N1CCOCC1 | 130 nM | 3.9 nM | 31 | 4.6 nM |  |  |  |  | 
Cc1ccc(NC(=O)C2CCCCC2)cc1S(=O)(=O)N1CCOCC1 | 1900 nM | 120 nM | 16 |  |  |  |  |  | 
Cc1ccc(-c2n[nH]c(C(C)(C)C)n2)cc1S(=O)(=O)N1CCOCC1 | 530 nM | 100 nM | 5.3 | 130 nM |  |  |  |  | 
Cc1ccc(-c2nnn[nH]2)cc1S(=O)(=O)N1CCOCC1 | > 5000 nM | > 5000 nM |  |  |  |  |  |  | 
Cc1ccc(-c2noc(CC(C)(C)C)n2)cc1S(=O)(=O)N1CCOCC1 | 270 nM | 59 nM | 4.5 | 70 nM |  |  |  |  | 
Cc1ccc(NC(=O)[C@H]2C(C)(C)[C@@H]3CC[C@@]2(C)C3)cc1S(=O)(=O)N1CCOCC1 | 1200 nM | 9.4 nM | 130 | 49 nM |  |  |  |  | 
Cc1ccc(C(=O)NC(C(C)(C)C)C(C)(C)C)cc1S(=O)(=O)N1CCOCC1 |  |  | 9 |  |  |  |  |  | 

Compound | Ki (Cannabinoid receptor 1 [1]) | Ki (Cannabinoid receptor 2 [2]) | Ratio Ki (Homo sapiens) | EC50 (Cannabinoid receptor 2 [3]) | Activity (Cannabinoid receptor 1 [4]) | Activity (Rattus norvegicus [5]) | remaining at 0.5 h [6] | remaining at 0.5 h [7] | Activity (Rattus norvegicus [8])
Cc1ccc(-c2nc(CC(C)(C)C)c[nH]2)cc1S(=O)(=O)N1CCOCC1 | 1100 nM | 36 nM | 31 | 47 nM |  |  |  |  | 
Cc1ccc(NC(=O)c2ccccc2Cl)cc1S(=O)(=O)N1CCOCC1 | 1100 nM | 170 nM | 6.5 | 390 nM |  |  |  |  | 
Cc1ccc(NC(=O)C(C)(C)C)cc1S(=O)(=O)N1CCOCC1 |  | 540 nM |  |  | 4.7% |  |  |  | 
Cc1ccc(-c2nc(CC3CCCCC3)cs2)cc1S(=O)(=O)N1CCOCC1 | 390 nM | 23 nM | 17 | 120 nM |  |  |  |  | 
Cc1ccc(NC(=O)C2CCCCC2(C)C)cc1S(=O)(=O)N1CCOCC1 (stereo unspecified) | 790 nM | 11 nM | 72 | 8400 nM |  |  |  |  | 
Cc1ccc(-c2cnc(C(C)(C)C)[nH]2)cc1S(=O)(=O)N1CCOCC1 |  |  | 9.4 |  |  |  |  |  | 
Cc1ccc(NC(=O)c2ccc(Cl)cc2)cc1S(=O)(=O)N1CCOCC1 |  | 2900 nM |  |  | 25% |  |  |  | 
Cc1ccc(-c2cc(C(C)(C)C)[nH]n2)cc1S(=O)(=O)N1CCOCC1 | 6990 nM | 160 nM |  | 130 nM |  |  |  |  | 
Cc1ccc(-c2n[nH]c(CC3CCCCC3)n2)cc1S(=O)(=O)N1CCOCC1 | 310 nM | 27 nM | 11 | 57 nM |  |  |  |  | 
Cc1ccc(-c2n[nH]c(CC(C)(C)C)n2)cc1S(=O)(=O)N1CCOCC1 | 140 nM | 85 nM | 1.6 | 64 nM |  |  |  |  | 
Cc1ccc(NC(=O)C(C)(C(F)(F)F)C(F)(F)F)cc1S(=O)(=O)N1CCOCC1 | 470 nM | 23 nM | 20 | 29 nM |  |  |  |  | 
Cc1ccc(NC(=O)c2cccc(Cl)c2)cc1S(=O)(=O)N1CCOCC1 | 270 nM | 120 nM | 2.3 | 220 nM |  |  |  |  | 
Cc1ccc(-c2cc(CC(C)(C)C)[nH]n2)cc1S(=O)(=O)N1CCOCC1 | 750 nM | 75 nM | 10 | 120 nM |  |  |  |  | 
Cc1ccc(-c2cc(CC3CCCCC3)[nH]n2)cc1S(=O)(=O)N1CCOCC1 | 1400 nM | 87 nM | 16 | 190 nM |  |  |  |  | 
Cc1ccc(-c2c[nH]c(C(C)(C)C)n2)cc1S(=O)(=O)N1CCOCC1 | 770 nM | 81 nM |  | 130 nM |  |  |  |  | 
Cc1ccc(-c2noc(CC3CCCCC3)n2)cc1S(=O)(=O)N1CCOCC1 | 740 nM | 130 nM | 5.9 | 110 nM |  |  |  |  | 
Cc1ccc(NC(=O)C2C(C)(C)C2(C)C)cc1S(=O)(=O)N1CCOCC1 | 3400 nM | 23 nM | 150 | 11 nM |  | 262% | 2% | 1% | 183%
Cc1ccc(NC(=O)[C@@H]2C[C@@]3(C)CC[C@]2(C)O3)cc1S(=O)(=O)N1CCOCC1 | 2900 nM | 660 nM | 4.4 |  |  |  |  |  | 
Cc1ccc(-c2noc(C(C)(C)C)n2)cc1S(=O)(=O)N1CCOCC1 | 510 nM | 75 nM | 6.8 | 77 nM |  |  |  |  | 
